Each block holds one molecule with its values, some of them ahead of it.
Tests used:
Type in all cases: functional
[1] = test system: Bacillus subtilis; experiment: Minimum inhibitory concentration of salt was tested against Bacillus subtilis at 0.1 M NaH2PO4 adjusted to pH 7.0
[2] = test system: Pseudomonas aeruginosa; experiment: Minimum inhibitory concentration of salt was tested against Pseudomonas aeruginosa at 0.1 M NaH2PO4 adjusted to pH 7.0
[3] = test system: Pseudomonas aeruginosa; experiment: Sterilization time for contact germicidal efficiency (CGE) of salt was tested against at Pseudomonas aeruginosa at pH 7.0, concentration 1026 ppm
[4] = test system: Pseudomonas aeruginosa; experiment: Sterilization time for contact germicidal efficiency (CGE) of salt was tested against at Pseudomonas aeruginosa at pH 8.0, concentration 1008 ppm
[5] = test system: Pseudomonas aeruginosa; experiment: Sterilization time for contact germicidal efficiency (CGE) of salt was tested against at Pseudomonas aeruginosa at pH 6.0, concentration 1009 ppm
[6] = test system: Staphylococcus aureus; experiment: Sterilization time for contact germicidal efficiency (CGE) of salt was tested against Staphylococcus aureus at pH 7.0, concentration 1026 ppm
[7] = test system: Streptococcus pyogenes; experiment: Minimum inhibitory concentration of salt was tested against Streptococcus pyogenes aureus at 0.1 M NaH2PO4 adjusted to pH 7.0
[8] = test system: Streptococcus pyogenes; experiment: Sterilization time for contact germicidal efficiency (CGE) of salt was tested against at Streptococcus pyogenes at pH 6.0, concentration 1009 ppm
[9] = test system: Staphylococcus aureus; experiment: Minimum inhibitory concentration of salt was tested against Staphylococcus aureus aureus at 0.1 M NaH2PO4 adjusted to pH 7.0
How it was run: (§1)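 Bacteria grown 18-20 h at 37 °C in tryptose phosphate broth, adjusted to OD650 0.01, then diluted into double-strength medium to about 2 × 10^5 viable organisms/mL. Compound in 0.1 M NaH2PO4 pH 7.0 was serially twofold diluted into sterile water and added 1:1 to the cultures. MIC read after 18-20 h at 37 °C, with viability, sterility and buffer controls.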

[10] = test system: Staphylococcus aureus; experiment: Sterilization time for contact germicidal efficiency (CGE) of salt was tested against at Staphylococcus aureus at pH 7.0, concentration 1026 ppm
[11] = test system: Staphylococcus aureus; experiment: Sterilization time for contact germicidal efficiency (CGE) of salt was tested against at Staphylococcus aureus at pH 8.0, concentration 1008 ppm
[12] = test system: Streptococcus pyogenes; experiment: Sterilization time for contact germicidal efficiency (CGE) of salt was tested against at Streptococcus pyogenes at pH 8.0, concentration 1008 ppm
[13] = test system: Staphylococcus aureus; experiment: Sterilization time for contact germicidal efficiency (CGE) of salt was tested against at Staphylococcus aureus at pH 6.0, concentration 1009 ppm
[14] = test system: Streptococcus pyogenes; experiment: Sterilization time for contact germicidal efficiency (CGE) of salt was tested against at Streptococcus pyogenes at pH 7.0, concentration 1026 ppm
[15] = test system: Salmonella typhimurium; experiment: (§2) Minimum inhibitory concentration of salt was tested against Salmonella Typhimurium […] at 0.1 M NaH2PO4 adjusted to pH 7.0; settings: Salmonella enterica
[16] = test system: Pseudomonas aeruginosa; experiment: Sterilization time for contact germicidal efficiency (CGE) of salt was tested against at Pseudomonas aeruginosa at pH 7.0, concentration 896.0 ppm
How it was run: (§3)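 Test solutions of the quaternary salt in buffer stood 30 min at room temperature. 0.2 mL of overnight broth culture was added to 5 mL of solution. Inocula: S. aureus ATCC 6538 6-8 × 10^6 cfu/mL, P. aeruginosa ATCC 9027 12-13 × 10^6/mL, S. pyogenes ATCC 19615 5 × 10^6 cfu/mL. At 0.5-30 min intervals a loop was subcultured into nutrient broth and incubated 7 days at 37 °C. Sterilization time is the first interval giving no growth.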

[17] = test system: Pseudomonas aeruginosa; experiment: Sterilization time for contact germicidal efficiency (CGE) of salt was tested against at Pseudomonas aeruginosa at pH 8.0, concentration 1013 ppm
How it was run: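 Pseudomonas aeruginosa ATCC 9027 overnight broth culture (12-13 × 10^6 organisms/mL); 0.2 mL added to 5 mL buffered salt solution held 30 min at room temperature. At intervals from 0.5 to 30 min, a 3-mm loop was subcultured into nutrient broth and incubated at 37 °C for 7 days. Sterilization time is the shortest interval whose subculture gave no growth.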

[18] = test system: Pseudomonas aeruginosa; experiment: Sterilization time for contact germicidal efficiency (CGE) of salt was tested against at Pseudomonas aeruginosa at pH 6.0, concentration 1016 ppm; how it was run: as §3
[19] = test system: Pseudomonas aeruginosa; experiment: Sterilization time for contact germicidal efficiency (CGE) of salt was tested against at Pseudomonas aeruginosa at pH 7.0, concentration 1010 ppm; how it was run: as §3
[20] = test system: Pseudomonas aeruginosa; experiment: Sterilization time for contact germicidal efficiency (CGE) of salt was tested against at Pseudomonas aeruginosa at pH 7.0, concentration 1010.9 ppm; how it was run: as §3
[21] = test system: Staphylococcus aureus; experiment: Sterilization time for contact germicidal efficiency (CGE) of salt was tested against Staphylococcus aureus at pH 7.0, concentration 1010.9 ppm; how it was run: as §3
[22] = test system: Streptococcus pyogenes; experiment: Sterilization time for contact germicidal efficiency (CGE) of salt was tested against at Streptococcus pyogenes at pH 6.0, concentration 1016 ppm
How it was run: (§4)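 Streptococcus pyogenes ATCC 19615 overnight culture, 5 × 10^6 cfu/mL; 0.2 mL into 5 mL test solution of salt in buffer, left 30 min at room temperature beforehand. At timed intervals (0.5 to 30 min), a 3-mm loop was transferred to sterile nutrient broth and incubated at 37 °C for 7 days. Sterilization time is the shortest interval without growth; buffer-only and viability controls were run.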

[23] = test system: Streptococcus pyogenes; experiment: Sterilization time for contact germicidal efficiency (CGE) of salt was tested against at Streptococcus pyogenes at pH 7.0, concentration 1010 ppm; how it was run: as §4
[24] = test system: Streptococcus pyogenes; experiment: Sterilization time for contact germicidal efficiency (CGE) of salt was tested against at Streptococcus pyogenes at pH 7.0, concentration 1010.9 ppm; how it was run: as §4
[25] = test system: Staphylococcus aureus; experiment: Sterilization time for contact germicidal efficiency (CGE) of salt was tested against Staphylococcus aureus at pH 7.0, concentration 896.0 ppm; how it was run: as §3
[26] = test system: Staphylococcus aureus; experiment: Sterilization time for contact germicidal efficiency (CGE) of salt was tested against at Staphylococcus aureus at pH 7.0, concentration 1010 ppm
How it was run: (§5)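 Staphylococcus aureus ATCC 6538, overnight broth culture at 6-8 × 10^6 cfu/mL; 0.2 mL inoculated into 5 mL of buffered quaternary salt solution pre-held 30 min at room temperature. Loop subcultures (3 mm) taken at 0.5-30 min intervals into nutrient broth, incubated at 37 °C for 7 days and read daily. The endpoint is the earliest time giving a growth-free subculture.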

[27] = test system: Staphylococcus aureus; experiment: Sterilization time for contact germicidal efficiency (CGE) of salt was tested against at Staphylococcus aureus at pH 8.0, concentration 1013 ppm; how it was run: as §5
[28] = test system: Streptococcus pyogenes; experiment: Sterilization time for contact germicidal efficiency (CGE) of salt was tested against at Streptococcus pyogenes at pH 7.0, concentration 896.0 ppm; how it was run: as §4
[29] = test system: Streptococcus pyogenes; experiment: Sterilization time for contact germicidal efficiency (CGE) of salt was tested against at Streptococcus pyogenes at pH 8.0, concentration 1013 ppm; how it was run: as §4
[30] = test system: Staphylococcus aureus; experiment: Sterilization time for contact germicidal efficiency (CGE) of salt was tested against at Staphylococcus aureus at pH 6.0, concentration 1016 ppm; how it was run: as §5
[31] = test system: Pseudomonas aeruginosa; experiment: Sterilization time for contact germicidal efficiency (CGE) of salt was tested against at Pseudomonas aeruginosa at pH 7.0, concentration 1035.9 ppm; how it was run: as §3
[32] = test system: Staphylococcus aureus; experiment: Sterilization time for contact germicidal efficiency (CGE) of salt was tested against Staphylococcus aureus at pH 7.0, concentration 1035.9 ppm; how it was run: as §3
[33] = test system: Streptococcus pyogenes; experiment: Sterilization time for contact germicidal efficiency (CGE) of salt was tested against at Streptococcus pyogenes at pH 7.0, concentration 1035.9 ppm; how it was run: as §4
[34] = test system: Salmonella typhimurium; experiment: as §2; settings: Salmonella enterica; how it was run: as §1; remark: listed apart in the source

SMILES: CCCCCCCCCCCC(=O)OC[N+]12CCN(CC1)CC2.[Cl-]
MIC [1]: 32.8 µg/mL
MIC [2]: 1050 µg/mL
Time [3]: 3 min
Time [4]: 4 min
Time [5]: 0.5 min
Time [6]: 0.5 min
MIC [7]: 32.8 µg/mL
Time [8]: 0.5 min
MIC [9]: 65.5 µg/mL
Time [10]: 0.5 min
Time [11]: 0.5 min
Time [12]: 3 min
Time [13]: 7 min
Time [14]: 0.5 min
MIC [15]: 524 µg/mL

MIC [2]: 512 µg/mL
SMILES: CCCCCCCCCCCC(=O)OC[n+]1ccccc1.[Cl-]
Time [16]: 0.5 min
Time [17]: 2 min
Time [18]: 0.5 min
Time [19]: 0.5 min
Time [20]: 0.5 min
Time [21]: 0.5 min
Time [22]: 0.5 min
Time [23]: 0.5 min
Time [24]: 0.5 min
Time [25]: 0.5 min
Time [26]: 0.5 min
Time [27]: 0.5 min
Time [28]: 0.5 min
Time [29]: 7 min
Time [30]: 1 min

MIC [34]: 1060 µg/mL
SMILES: CCCCCCCC(=O)OC[n+]1ccccc1.[Cl-]
Time [31]: >30 min
Time [32]: >30 min
Time [33]: >30 min

Source: ChEMBL document CHEMBL1121429, “Soft drugs. 1. Labile quaternary ammonium salts as soft antimicrobials” (J Med Chem, 1980)
